Each structure is given as a SMILES string. Screen size: about 360,000 compounds; about 3,600 (1%) were called active. The sample as a whole holds a higher share of actives than the screen did. Unmarked numbers belong to inactive results.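 How the source made its calls: active means activation above the mean activation of all test compounds in the run plus 3 SD (cut at about 38% in these data); inactive means the rest.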

Trace amine-associated receptor 1 (Homo sapiens), sequence (Q96RJ0 whole entry, looked up): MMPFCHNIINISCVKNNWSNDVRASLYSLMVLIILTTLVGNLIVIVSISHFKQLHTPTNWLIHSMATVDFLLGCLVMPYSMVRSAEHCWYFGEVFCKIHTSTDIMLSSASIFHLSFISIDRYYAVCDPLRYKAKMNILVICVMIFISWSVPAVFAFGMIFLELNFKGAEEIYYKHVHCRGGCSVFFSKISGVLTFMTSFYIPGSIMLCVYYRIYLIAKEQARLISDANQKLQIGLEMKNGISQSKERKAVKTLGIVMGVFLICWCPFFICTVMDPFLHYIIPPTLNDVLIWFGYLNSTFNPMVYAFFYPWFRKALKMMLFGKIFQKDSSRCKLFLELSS

This assay addresses Trace amine-associated receptor 1 (Homo sapiens) (UniProt Q96RJ0). Briefly: human TAAR1 agonists, primary screen, Fluo-8 calcium fluorescence, CHO RD-HGA16 cells (AID 624467). Particulars: CHO RD-HGA16 TAAR1, Fluo-8 calcium fluorescence; at 3 µM; active compounds read high; vehicle wells 0%, saturating PEA agonist 100%. The procedure, abridged: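 Benchmarks: low control DMSO, high control PEA (EC100); System: CHO RD-HGA16 cells carrying human TAAR1 plus Gα16; Detection: Fluo-8 fluorescence, 5 s baseline then 140 s kinetic read; Schedule: 17-24 h plating, Fluo-8 75 min 37 °C, 30 min RT; Read-out basis: % activation from peak over basal fluorescence ratio, DMSO-to-PEA scaled.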
Consider `C=CCNC(=O)COC(=O)CNC(=O)c1cc(Cl)cc([N+](=O)[O-])c1`, for which the activation was -0.52%.

For `CCCCOCC1CN(CCCC)S(=O)(=O)c2c(Oc3ccc(F)cc3)cccc2O1` (stereo not drawn), the activation was 1.51%.

For the compound `CC(=O)N(CC(O)CO)c1c(I)c(C(=O)NCC(O)CO)c(I)c(C(=O)NCC(O)CO)c1I` (stereo not drawn), the activation was 0.12%.

As to `COc1cc(S(=O)(=O)N2CCN=C2c2ccccc2)ccc1Cl`, the activation is -0.47%.

For `Cc1nc(C(=O)NCc2ccccc2)sc1C1(C)CC(c2cccnc2)=NO1` (stereo not drawn), the activation was 57.5% (active).

For the compound `CC(Oc1ccc2ccccc2c1)C(=O)NNC(=S)NC(=O)c1ccco1` (stereo not drawn), the activation was 98.9% (active).

Regarding `NCCCNC(=S)NCCCN(Cc1ccc(Cl)cc1)c1ccc(Br)cn1`, the activation is 24.3%.

In the case of `CCCCC(=O)NNC(=S)NC(=O)C(c1ccccc1)c1ccccc1`, the activation is 137% (active).

Regarding `CC(C)(C)OC(=O)N1CCN(C(=O)c2[nH]c(C(F)(F)F)nc2-c2ccccc2)CC1`, the activation is 1.1%.

In the case of `CCc1ccc(NC(=O)Nc2ccncc2)cc1`, the activation was 30.2%.

With `O=C(COC(=O)c1cc(-c2cccs2)nn1-c1ccccc1)Nc1cc([N+](=O)[O-])ccc1Cl`, the activation was 7.58%.

Take `OC(CCl)CCl`: the activation was 4.28%.

As for `Cc1sc(NC(=O)C2C3CCC(O3)C2C(=O)O)c(C(=O)OC(C)C)c1-c1ccc(Cl)cc1` (stereo not drawn), the activation is 38.3% (active).

Turning to `COc1ccc(Cn2c(-c3ccc(Cl)cc3)c[n+]3ccccc23)cc1`, the activation is 12.9%.

Take `CC(C)OC(=O)c1cc(NC(=O)C2C3CCC(O3)C2C(=O)O)cc(C(=O)OC(C)C)c1` (stereo not drawn): the activation is -0.82%.

On to `COC(=O)[C@H](CC(C)C)NS(=O)(=O)c1c(F)cccc1F`, for which the activation is 1.29%.

Consider `CSc1ccccc1NC(=O)C(C)N1C(=O)c2ccccc2S1(=O)=O` (stereo not drawn), for which the activation was 2.86%.

In the case of `CCN(CC)C(=O)CCC(=O)Nc1ccc(C(=O)OC)cc1`, the activation was 4.26%.

As for `OC[C@H]1O[C@@H](c2nc(-c3nc(-c4ccc(F)cc4)no3)cs2)[C@H](O)[C@@H](O)[C@H]1O`, the activation was 0.88%.

With `Cc1ccccc1NC(=O)Cc1nc(COC(=O)c2ccc(C(F)(F)F)cc2)cs1`, the activation was 6.08%.

As for `CC1CCCCC1NC(=O)CSc1nnc(N)s1` (stereo not drawn), the activation was 9.77%.

Turning to `COc1cc(OC)cc(C(=O)NCC(=O)OCC(=O)NC(C)CCc2ccccc2)c1` (stereo not drawn), the activation was 4.34%.

Take `NS(=O)(=O)c1ccc(NC(=S)NC(=O)c2cccnc2)cc1`: the activation is 0.75%.

For `O=c1cnnc(Nc2ccccc2F)[nH]1`, the activation is 19.6%.

`Cc1ccc2c(c1)N(S(=O)(=O)c1cc(-c3cc(C)no3)ccc1C)CCO2`: the activation is 0.2%.

For the compound `Cc1ccccc1-c1nc(CS(=O)(=O)CC(=O)NC(C)c2ccccc2)c(C)o1` (stereo not drawn), the activation is -0.93%.

Consider `C=CCN=C1NC(c2ccccc2)C(C(=O)OC)=C(C)N1Cc1ccc(C(F)(F)F)cc1` (stereo not drawn), for which the activation was 26.7%.

Turning to `CC(C)Oc1ccc(/C=N/NC(=O)c2nnn(-c3nonc3N)c2CN(C)C2CCCCC2)cc1`, the activation is 19.2%.

On to `CC(C)(C)CC(=O)Nc1nnc(SCC(=O)NCc2cccs2)s1`, for which the activation was 1.84%.

In the case of `COCCCNC(=O)C[C@H]1C[C@@]2(C(=O)OC)C(=C[C@H](C(C)(C)C)O[C@@H]2C)N(Cc2ccc3c(c2)OCO3)C1=O`, the activation is 0.46%.

In the case of `O=[N+]([O-])c1cccc(S(=O)(=O)NCc2ccccn2)c1`, the activation is 2.02%.

On to `Cc1c([N+](=O)[O-])c(N)nn1C`, for which the activation is 2.61%.

For the compound `CCc1c(-c2ccc(F)cc2)ncn1Cc1cccc(-c2ccccc2)c1`, the activation was 0.6%.

Take `C=C1CCC(N(O)c2cc(C)on2)C(=C)CCC2C1CC2(C)C` (stereo not drawn): the activation is 2.74%.

As to `O=C(O)C1CCN(S(=O)(=O)N2CCOCC2)CC1`, the activation was 7.75%.

As to `Cc1c(C(=O)NCc2ccccc2)cnn1-c1ccccc1`, the activation is 2.79%.

With `Cc1c(CNCCc2ccccc2)c(C(=O)O)c(C)n1-c1ccccc1`, the activation is 78.1% (active).

Regarding `O=C(COC(=O)c1ccc(F)cc1)NCC1COc2ccccc2O1` (stereo not drawn), the activation was 0.46%.

Regarding `CC1(C)CC(=O)C(C=NCCC2=CCCCC2)=C(O)C1`, the activation is 20.1%.

With `[2H]C(CCOS(N)(=O)=O)c1ccccc1` (stereo not drawn), the activation is -0.46%.

In the case of `COC(=O)[C@]12C[C@H](CC(=O)NCc3ccc(C)o3)C(=O)N(CCC3=CCCCC3)C1=C[C@H](C(C)(C)C)O[C@@H]2C`, the activation is -2.27%.

Regarding `COc1cccc(N(CC(=O)N2CCc3ccccc3C2)S(C)(=O)=O)c1`, the activation was 47.3% (active).

`CCOC(=O)[C@]12CCCC=C1N(CCC1=CCCCC1)C(=O)[C@H](CC(=O)N1CCOCC1)C2`: the activation was -0.62%.

For `O=C(Nc1ccccc1)Nc1nnc(COc2ccccc2F)s1`, the activation was 49.8% (active).

Turning to `CCc1cc(=O)oc2c(C)c(OCC(=O)NCCN3CCOCC3)ccc12`, the activation was 2.36%.

With `O=C(NCCCc1ccccc1)C(=O)NCC1OCCN1S(=O)(=O)c1ccccc1` (stereo not drawn), the activation is 8.57%.

For the compound `Cc1cc2nc3c(=O)[nH]c(=O)nc-3n(C[C@H](O)[C@H](O)[C@H](O)CO)c2cc1C`, the activation was 45.3% (active).

As for `O=C(Cn1cnc2c(cnn2-c2ccc(F)cc2)c1=O)NCCc1ccccc1`, the activation was -0.7%.

With `C=CCNC(=O)COC(=O)c1ccccc1C(=O)N(C)C1CCCCC1`, the activation was 5.08%.

As for `O=C(O)CC(SCC(=O)Nc1ccc(Br)cc1)C(=O)O` (stereo not drawn), the activation was 5.77%.

With `NC(c1csc(NC(=O)Nc2cccc(C(F)(F)F)c2)n1)C1CCCCC1` (stereo not drawn), the activation was 39% (active).

Take `Nc1nnn(CC(=O)N/N=C/c2ccccc2)n1`: the activation is 43.3% (active).

On to `CCCOc1ccc(-c2c(C(=O)N/N=C/c3ccco3)nnn2-c2nonc2N)cc1`, for which the activation is 74.1% (active).

As to `COc1ccccc1Cc1c(-c2ccc(F)cc2)nc2ccc(C)cn12`, the activation is 0.01%.

Consider `CC(NC(=O)c1cc(-c2ccccc2)on1)c1ccccc1` (stereo not drawn), for which the activation is 52% (active).

Regarding `O=C(/C=C/c1ccco1)NC(=S)N1CCCCC1`, the activation is 1.82%.

As to `CCN(C(=O)c1ccc(Br)cc1)c1ccccc1`, the activation was 0.89%.

`CC(=O)c1c(N2CCN(c3ccc(F)cc3)CC2)nc(=S)n(-c2ccccc2)c1C`: the activation was -0.41%.

The values above are taken from PubChem BioAssay AID624467 (The Scripps Research Institute Molecular Screening Center, 2012).
